Reference: ChEMBL document CHEMBL5543124, “Lead Compound Development of SRC-3 Inhibitors with Improved Pharmacokinetic Properties and Anticancer Efficacy” (J Med Chem, 2024)
Active and inactive are the calls of the source. The calls are words filed in the database; no cut-off is given here.

Key:
[1] = test system: MDA-PCa-118b; experiment: Antitumor activity against patient derived MDA-PCa-118b cells xenografted in SCID mouse assessed as reduction in bone damage at 10 mg/kg,ip administration measured after 4 weeks by X-ray imaging analysis; format: functional, organism-based; conditions: Homo sapiens
Outline: (§1)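 AR-PDX 118b cells (1×10^5) injected via intra-femoral artery in male SCID mice (8–9 weeks). After 2 weeks, 10 mg/kg/day ip or vehicle for 4 weeks (n = 9/group). X-ray imaging every two weeks. At the end, femurs CT-scanned (5 per group) with 3D-reconstruction tumor size, and H&E histology used for tumor/femur area ratio.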

[2] = test system: LNCaP; experiment: Antitumor activity against human LNCaP cells xenografted in SCID mouse assessed as increase in mouse survival at 10 mg/kg,ip administration measured after 4 weeks; format: functional, organism-based
Outline: (§2)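 LNCaP cells (1×10^7) injected subcutaneously on both flanks of male SCID mice. From 4 weeks post-inoculation, 10 mg/kg ip daily for 4 weeks or vehicle (n = 10 vs 11). Caliper tumor size measured weekly (length × width²/2); survival endpoint at tumor diameter 3 cm.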

[3] = test system: LNCaP; experiment: Antitumor activity against human LNCaP cells xenografted in SCID mouse assessed as increase in positive cells of cleaved caspase-3 at 10 mg/kg,ip administration measured after 4 weeks by immunohistochemical analysis; format: functional
Outline: (§3)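 LNCaP subcutaneous xenograft tumors in SCID mice, collected at the end of 4 weeks of 10 mg/kg ip daily dosing or vehicle. IHC for Ki67 and cleaved caspase 3 run on eight tumors from eight mice, at least five fields each; positive cells counted; mean ± SEM reported.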

[4] = test system: LNCaP; experiment: Cytotoxicity against human LNCaP cells assessed as inhibition of cell growth incubated for 72 hrs by MTT assay; format: functional, cell-based
Outline: (§4)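 Cells seeded and grown to 70–80% confluence, then exposed for 72 h to a titration series (0.2–1000 nM). Viability read by MTT relative to untreated cells, with 6 replicates per concentration. IC50 fitted with a Hill-slope model.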

[5] = test system: BT-474; experiment: Cytotoxicity against human BT-474 cells assessed as inhibition of cell growth incubated for 72 hrs by MTT assay; format: functional, cell-based; conditions: BT-474, 72 h; outline: as §4
[6] = test system: LNCaP; experiment: Antitumor activity against human LNCaP cells xenografted in SCID mouse assessed as reduction in microvascular density at 10 mg/kg,ip administration measured after 4 weeks by immunohistochemical analysis relative to control; format: functional; set-up: scale not given: the % may be the effect or the level left
Outline: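 LNCaP xenografts were grown subcutaneously on both flanks of male SCID mice and treated i.p. at 10 mg/kg once daily for 4 weeks, starting 4 weeks after inoculation, with a vehicle control. Tumors were collected at the end of treatment for CD31 immunohistochemistry. Microvascular structures were counted in at least five areas per tumor, using eight tumors from eight mice. Data are mean ± SEM.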

[7] = test system: PANC-1; experiment: Cytotoxicity against human PANC-1 cells assessed as inhibition of cell growth incubated for 72 hrs by MTT assay; format: functional, cell-based; conditions: PANC-1, 72 h; outline: as §4
[8] = Antitumor activity against patient derived MDA-PCa-118b cells xenografted in SCID mouse assessed as reduction in femur volume at 10 mg/kg,ip administration measured after 4 weeks by CT imaging analysis; format: functional, Homo sapiens; set-up: scale not given: the % may be the effect or the level left; outline: as §1
[9] = test system: MDA-MB-468; experiment: Cytotoxicity against human MDA-MB-468 cells assessed as inhibition of cell growth incubated for 72 hrs by MTT assay; format: functional, cell-based; conditions: MDA-MB-468, 72 h; outline: as §4
[10] = test system: MDA-PCa-118b; experiment: Antitumor activity against patient derived MDA-PCa-118b cells xenografted in SCID mouse assessed as reduction in tumor burden in femur at 10 mg/kg,ip administration measured after 4 weeks by CT imaging analysis; format: functional, organism-based; conditions: Homo sapiens; outline: as §1
[11] = test system: LNCaP; experiment: Antitumor activity against human LNCaP cells xenografted in SCID mouse assessed as reduction in tumor growth at 10 mg/kg,ip administration measured after 4 weeks; format: functional; set-up: scale not given: the % may be the effect or the level left
Outline: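 Male SCID mice received 1×10^7 LNCaP cells subcutaneously under the back skin on both sides. Daily i.p. dosing at 10 mg/kg or vehicle began 4 weeks after inoculation and ran for 4 weeks. Tumor length and width were measured weekly, and size was calculated as length × width × width/2.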

[12] = test system: MDA-PCa-118b; experiment: Antitumor activity against patient derived MDA-PCa-118b cells xenografted in SCID mouse assessed as reduction in bone metastasis at 10 mg/kg,ip administration measured after 4 weeks by X-ray imaging analysis; format: functional, organism-based; conditions: Homo sapiens; outline: as §1
[13] = test system: LNCaP; experiment: Antitumor activity against human LNCaP cells xenografted in SCID mouse assessed as reduction in tumor growth at 10 mg/kg,ip administration measured after 1 week; format: functional, organism-based; conditions: time 1.0 weeks; outline: as §2
[14] = test system: MDA-PCa-118b; experiment: Antitumor activity against patient derived MDA-PCa-118b cells xenografted in SCID mouse assessed as reduction in tumor burden in femur at 10 mg/kg,ip administration measured after 4 weeks by hematoxylin and eosin staining based analysis; format: functional, organism-based; conditions: Homo sapiens; outline: as §1
[15] = test system: MCF7; experiment: Cytotoxicity against human MCF7 cells assessed as inhibition of cell growth incubated for 72 hrs by MTT assay; format: functional, cell-based; conditions: MCF7, 72 h
[16] = test system: LNCaP; experiment: Antitumor activity against human LNCaP cells xenografted in SCID mouse assessed as reduction in Ki67 expression at 10 mg/kg,ip administration measured after 4 weeks by immunohistochemical analysis; format: functional, organism-based; outline: as §3
[17] = test system: LNCaP; experiment: Antitumor activity against human LNCaP cells xenografted in SCID mouse assessed as increase in cleaved caspase-3 expression at 10 mg/kg,ip administration measured after 4 weeks by immunohistochemical analysis; format: functional, organism-based; outline: as §3
[18] = Antitumor activity against patient derived MDA-PCa-118b cells xenografted in SCID mouse assessed as reduction in ratio of tumor area to femur area at 10 mg/kg,ip administration measured after 4 weeks by CT imaging analysis; format: functional, Homo sapiens; set-up: scale not given: the % may be the effect or the level left; outline: as §1

## C/C(=N\N=c1/[nH]c2cc(F)c(F)cc2n1C)c1ncccn1
[1]
  Activity: Active
[2]
  Activity: Active
[3]
  Activity: 10%
[4]
  IC50: 11 nM
[5]
  IC50: 1 nM
[6]
  Activity: >50%
[7]
  IC50: 8 nM
[8]
  Activity: >55%
[9]
  IC50: 32 nM
[10]
  Activity: Active
[11]
  Activity: >65%
[12]
  Activity: Active
[13]
  Activity: Active
[14]
  Activity: Active
[15]
  IC50: 3.3 nM
[16]
  Activity: Active
[17]
  Activity: Active
[18]
  Activity: >50%
